{"source": "ChEMBL document CHEMBL4145466", "about": "“Design, synthesis, and biological evaluation of novel combretastatin A-4 thio derivatives as microtubule targeting agents” (Eur J Med Chem, 2018)", "key": {"SK-OV-3 [1]": {"test_system": "SK-OV-3", "test": "Induction of apoptosis in human SKOV3 cells assessed as increase in histone-associated DNA fragments in oligonucleosomes after 24 hrs by ELISA", "type": "functional, cell-based", "how_it_was_run": "(§1)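 Cells (2 × 10^4) were incubated for 24 h at 0.1, 0.5 or 1 µM, lysed and centrifuged. Supernatants went onto a streptavidin plate with anti-histone-biotin and anti-DNA-peroxidase for 2 h, followed by ABTS for 30 min and a reading at 405 nm. Nucleosome content was expressed as an enrichment factor, as mean ± SD of three experiments.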"}, "A-431 [2]": {"test_system": "A-431", "test": "Induction of apoptosis in human A431 cells assessed as increase in histone-associated DNA fragments in oligonucleosomes after 24 hrs by ELISA", "type": "functional, cell-based", "how_it_was_run": "as §1"}, "MCF7 [3]": {"test_system": "MCF7", "test": "Induction of apoptosis in human MCF7 cells assessed as increase in histone-associated DNA fragments in mononucleosomes after 24 hrs by ELISA", "type": "functional, cell-based", "how_it_was_run": "as §1"}, "Tubulin": {"test_system": "Tubulin", "test": "Inhibition of tubulin polymerization in human HaCaT cells assessed as chromatin condensation at 1 uM after 24 hrs by Hoechst 33258 staining-based fluorescence microscopic analysis", "type": "cell-based", "how_it_was_run": "(§2)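 Cells were seeded at 12.5 × 10^4 per well and treated at 1 µM for 24 h. They were stained with Hoechst 33258 (10 µg/mL, 30 min, 37 °C), fixed in 4% formaldehyde, permeabilized with 1% Triton X-100 and blocked in 2% BSA. Anti-α-tubulin-FITC (1:50) was applied overnight at 4 °C, and cells were imaged by fluorescence microscopy.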"}, "Tubulin (Homo sapiens) [4]": {"biological_target": "T1, Tubulin (Homo sapiens) (UniProt P68371+Q9H4B7+P0DPH7+P68366+Q13509+Q71U36+P04350+Q3ZCM7+P07437+P68363+Q9BQE3+Q6PEY2+Q13885+Q9BVA1+Q9BUF5)", "test": "Inhibition of tubulin polymerization in human A431 cells assessed as chromatin condensation at 1 uM after 24 hrs by Hoechst 33258 staining-based fluorescence microscopic analysis", "type": "cell-based", "how_it_was_run": "as §2"}, "A-431 [5]": {"test_system": "A-431", "test": "Induction of apoptosis in human A431 cells assessed as increase in histone-associated DNA fragments in mononucleosomes after 24 hrs by ELISA", "type": "functional, cell-based", "how_it_was_run": "as §1"}, "HeLa [6]": {"test_system": "HeLa", "test": "Induction of apoptosis in human HeLa cells assessed as increase in histone-associated DNA fragments in oligonucleosomes after 24 hrs by ELISA", "type": "functional, cell-based", "how_it_was_run": "as §1"}, "MDA-MB-231": {"test_system": "MDA-MB-231", "test": "Induction of apoptosis in human MDA-MB-231 cells assessed as increase in histone-associated DNA fragments in oligonucleosomes after 24 hrs by ELISA", "type": "functional, cell-based", "how_it_was_run": "as §1"}, "HaCaT [7]": {"test_system": "HaCaT", "test": "Induction of apoptosis in human HaCaT cells assessed as increase in histone-associated DNA fragments in oligonucleosomes after 24 hrs by ELISA", "type": "cell-based", "how_it_was_run": "as §1"}, "HeLa [8]": {"test_system": "HeLa", "test": "Induction of apoptosis in human HeLa cells assessed as increase in histone-associated DNA fragments in mononucleosomes after 24 hrs by ELISA", "type": "functional, cell-based", "how_it_was_run": "as §1"}, "Tubulin (Homo sapiens) [9]": {"biological_target": "T1, Tubulin (Homo sapiens)", "test": "Inhibition of tubulin polymerization in human SKOV3 cells assessed as chromatin condensation at 1 uM after 24 hrs by Hoechst 33258 staining-based fluorescence microscopic analysis", "type": "cell-based", "how_it_was_run": "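Cells seeded at 12.5 × 10^4 per well and exposed to 1 µM compound for 24 h. Nuclei were stained with Hoechst 33258 (10 µg/mL, 30 min, 37 °C), then fixed in 4% formaldehyde/PBS (15 min, RT). Cells were permeabilized with 1% Triton X-100, blocked with 2% BSA/PBS for 1 h, and incubated with anti-α-tubulin-FITC (1:50) overnight at 4 °C. Imaged by fluorescence microscopy.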"}, "MCF7 [10]": {"test_system": "MCF7", "test": "Induction of apoptosis in human MCF7 cells assessed as increase in histone-associated DNA fragments in oligonucleosomes after 24 hrs by ELISA", "type": "functional, cell-based", "how_it_was_run": "as §1"}, "HeLa [11]": {"test_system": "HeLa", "test": "Cell cycle arrest in human HeLa cells assessed as accumulation of cells at G2/M phase at 0.1 to 1 uM after 24 hrs by propidium iodide staining-based FACS analysis", "type": "functional", "how_it_was_run": "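Cells were seeded at 5 × 10^5 per well in DMEM with 10% FBS and left overnight, then exposed to 0.1, 0.5 or 1 µM for 24 h. DMSO served as the negative control and 50 nM camptothecin as the positive control. Cells were trypsinized, fixed in 70% ethanol for 30 min at 4 °C, stained with 50 µg/mL PI plus 100 µg/mL RNase A for 30 min in the dark, and analysed by flow cytometry. Results are mean ± SD of three experiments, compared by ANOVA with Dunnett's test.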"}, "SK-OV-3 [12]": {"test_system": "SK-OV-3", "test": "Induction of apoptosis in human SKOV3 cells assessed as increase in histone-associated DNA fragments in mononucleosomes at 0.1 uM after 24 hrs by ELISA", "type": "functional, cell-based", "how_it_was_run": "as §1"}, "HaCaT [13]": {"test_system": "HaCaT", "test": "Induction of apoptosis in human HaCaT cells assessed as increase in histone-associated DNA fragments in oligonucleosomes at 0.1 uM after 24 hrs by ELISA", "type": "cell-based", "how_it_was_run": "(§3)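 HaCaT cells (2 × 10^4), grown in DMEM with 10% FBS, penicillin/streptomycin and 2 mM L-glutamine, exposed to compound (DMSO stock) for 24 h. Cells lysed, supernatant taken after centrifugation and incubated 2 h on a streptavidin-coated plate with anti-histone-biotin and anti-DNA-peroxidase. ABTS added for 30 min, A405 read. Output is enrichment factor vs control, mean ± SD of three independent experiments.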"}, "HaCaT [14]": {"test_system": "HaCaT", "test": "Induction of apoptosis in human HaCaT cells assessed as increase in histone-associated DNA fragments in mononucleosomes at 0.1 uM after 24 hrs by ELISA", "type": "cell-based", "how_it_was_run": "as §3"}}, "note": "Activity calls are given as the source filed them. The rule behind the calls is not given here."}
{"smiles": "COc1ccc(-c2ocnc2-c2cc(Br)c(OC)c(OC)c2)cc1SC", "values": [{"measurement": "Activity", "setting": "SK-OV-3 [1]", "value": "Dose-dependent effect"}, {"measurement": "Activity", "setting": "A-431 [2]", "value": "Dose-dependent effect"}, {"measurement": "Activity", "setting": "MCF7 [3]", "value": "Dose-dependent effect"}, {"measurement": "inhibition (INH)", "setting": "Tubulin", "value": "Active"}, {"measurement": "inhibition", "setting": "Tubulin (Homo sapiens) [4]", "value": "Active"}, {"measurement": "Activity", "setting": "A-431 [5]", "value": "Dose-dependent effect"}, {"measurement": "Activity", "setting": "HeLa [6]", "value": "Dose-dependent effect"}, {"measurement": "Activity", "setting": "MDA-MB-231", "value": "Dose-dependent effect"}, {"measurement": "Activity", "setting": "HaCaT [7]", "value": "Dose-dependent effect"}, {"measurement": "Activity", "setting": "HeLa [8]", "value": "Dose-dependent effect"}, {"measurement": "inhibition", "setting": "Tubulin (Homo sapiens) [9]", "value": "Active"}, {"measurement": "Activity", "setting": "MCF7 [10]", "value": "Dose-dependent effect"}, {"measurement": "Activity", "setting": "HeLa [11]", "value": "Dose-dependent effect"}]}
{"smiles": "COc1ccc(-c2ocnc2-c2cc(OC)c(SC)c(OC)c2)cc1O", "values": [{"measurement": "Activity", "setting": "SK-OV-3 [12]", "value": "Active"}, {"measurement": "Activity", "setting": "HaCaT [13]", "value": "Toxic"}, {"measurement": "Activity", "setting": "HaCaT [14]", "value": "Toxic"}]}
